Experimental data as given in ChEMBL document CHEMBL4017507 (J Med Chem, 2017).

Key:
Human alphaherpesvirus 1 [1] = assay: Antiviral activity against ACV-resistant thymidine kinase deficient Herpes simplex virus 1 KOS infected in human HEL cells assessed as inhibition of virus-induced cytopathic effect; type: functional, cell-based; details: Human alphaherpesvirus 1, KOS
Procedure, shortened: (§1)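 Confluent HEL fibroblast monolayers were inoculated in 96-well plates with 100 CCID50 of virus in the presence of serially varied compound concentrations. Cytopathicity was scored once untreated infected controls reached full CPE.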

Human alphaherpesvirus 2 = assay: Antiviral activity against Herpes simplex virus 2 G infected in human HEL cells assessed as inhibition of virus-induced cytopathic effect; type: functional, cell-based; details: Human alphaherpesvirus 2, strain G; procedure, shortened: as §1
[2] = Drug metabolism assessed as carboxypeptidase Y (unknown origin)-mediated metabolite 81 formation measured after 24 hrs by [31P]-NMR spectroscopic analysis; type: ADME; details: human
Human alphaherpesvirus 3 [3] = assay: Antiviral activity against Varicella-Zoster virus OKA infected in human HEL cells assessed as inhibition of virus-induced cytopathic effect; type: functional, cell-based; details: Human alphaherpesvirus 3, strain Oka vaccine
Procedure, shortened: (§2)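 Confluent HEL fibroblast cultures were inoculated with 20 PFU of VZV in the presence of varying compound concentrations. Plaque formation was recorded once untreated infected controls reached completion.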

MT4 = assay: Cytotoxicity against human MT4 cells assessed as reduction in cell viability by cell counting method; type: cell-based
Procedure, shortened: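 MT-4 cultures, untreated or treated, were assessed with an automated cell counter using propidium iodide staining to enumerate total and dead cells.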

[4] = Drug metabolism assessed as carboxypeptidase Y (unknown origin)-mediated metabolite 81 peak measured with in 1 hr by [31P]-NMR spectroscopic analysis; type: ADME; details: human
Human alphaherpesvirus 1 [5] = assay: Antiviral activity against Herpes simplex virus 1 KOS infected in human HEL cells assessed as inhibition of virus-induced cytopathic effect; type: functional, cell-based; details: Human alphaherpesvirus 1, KOS; procedure, shortened: as §1
Human alphaherpesvirus 3 [6] = assay: Antiviral activity against thymidine kinase deficient Varicella-Zoster virus 07-1 infected in human HEL cells assessed as inhibition of virus-induced cytopathic effect; type: functional, cell-based; details: Human alphaherpesvirus 3, 07-1, HEL; procedure, shortened: as §2
Human betaherpesvirus 5 [7] = assay: Antiviral activity against human cytomegalovirus AD-169 infected in human HEL cells assessed as inhibition of virus-induced cytopathic effect; type: functional, cell-based; details: Human betaherpesvirus 5, AD-169, HEL; procedure, shortened: as §1
HEL = assay: Cytotoxicity against human HEL cells assessed as cell growth inhibition by cell counting method; type: cell-based
Human betaherpesvirus 5 [8] = assay: Antiviral activity against human cytomegalovirus Davis infected in human HEL cells assessed as inhibition of virus-induced cytopathic effect; type: functional, cell-based; details: Human betaherpesvirus 5, Davis; procedure, shortened: as §1
CCRF-CEM = assay: (§3) Cytostatic activity human CEM cells assessed as reduction in cell viability after 72 hrs by cell counting method; type: cell-based; details: ccrf-cem, 72 h
Procedure, shortened: (§4)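 (5–7.5) × 10^? CEM cells per well were grown with compound for 72 h at 37 °C under humidified CO2. Cells were counted in a Coulter counter.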

[9] = test system: Human immunodeficiency virus 1; assay: Antiviral activity against HIV1 X4LAI.04 infected in human MT4 cells assessed as decrease in viral replication by p24gag-based luminex assay; type: functional, cell-based; details: Human immunodeficiency virus 1, X4LAI.04, MT4
Procedure, shortened: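 10^6 MT-4 cells were infected with HIV-1 X4LAI.04 (7 ng p24) for 2 h at 37 °C, then washed with PBS and resuspended. Compounds were added and cultures were kept 3 days at 37 °C. Supernatant p24 was measured by bead-based Luminex. Inhibition was calculated as (1 − p24 treated/p24 untreated) × 100, and EC50 was derived from it.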

[10] = Cytotoxicity against human HEL cells assessed as alteration to cell morphology by microscopic analysis; type: cell-based
Procedure, shortened: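 Minimal cytotoxic concentration is the compound concentration giving a microscopically visible alteration of HEL cell morphology, scored in the antiviral assay cultures.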

[11] = test system: Human immunodeficiency virus 1; assay: Antiviral activity against HIV1 X4LAI.04 infected in human tonsillar tissues assessed as inhibition of virus-induced cytopathic effect by p24gag-based luminex assay; type: functional; details: Human immunodeficiency virus 1, X4LAI.04
Procedure, shortened: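 Tonsillectomy tissue blocks of 2–3 mm³ were cultured on collagen sponge gels at the air–liquid interface, 27 blocks per donor per condition. Blocks were pretreated with compound overnight, infected with HIV-1 X4LAI.04 and cultured 12 days, with drug replenished at each medium change every 3 days. Medium p24 was measured by Luminex. Inhibition was calculated against untreated tissue, and EC50 was derived from it.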

[12] = Selectivity index, ratio of IC50 for human MT4 cells to EC50 for HIV1 X4LAI.04; type: toxicity; details: read-out: Ratio IC50/EC50
[13] = Drug metabolism assessed as carboxypeptidase Y (unknown origin)-mediated metabolite 81 peak measured after 15 mins by [31P]-NMR spectroscopic analysis; type: ADME; details: human
[14] = Drug metabolism assessed as carboxypeptidase Y (unknown origin)-mediated metabolite 79 formation measured after 15 mins by [31P]-NMR spectroscopic analysis; type: ADME; details: human
[15] = as §3; type: cell-based, CCRF-CEM; details: CEM cells (CCRF-CEM); procedure, shortened: as §4

Structure (SMILES)	EC50 (Human alphaherpesvirus 1 [1])	EC50 (Human alphaherpesvirus 2)	Drug metabolism [2]	EC50 (Human alphaherpesvirus 3 [3])	IC50 (MT4)	Drug metabolism [4]	EC50 (Human alphaherpesvirus 1 [5])	EC50 (Human alphaherpesvirus 3 [6])	EC50 (Human betaherpesvirus 5 [7])	CC50 (HEL)	EC50 (Human betaherpesvirus 5 [8])	CC50 (CCRF-CEM)	EC50 [9]	MCC [10]	EC50 [11]	selectivity ratio [12]	Drug metabolism [13]	Drug metabolism [14]	CC50 at 72 h [15]
CC(C)OC(=O)[C@H](C)NP(=O)(OCC(CO)OCn1cnc2c(=O)[nH]c(N)nc21)Oc1cccc2ccccc12 (stereo partly drawn)	≥ 75 µM	3 µM	Metabolite_Notdetected	≥ 23.5 µM	150 µM	Metabolite_Detected	2 µM	≥ 10.8 µM	> 50 µM	> 50 µM	6.8 µM	35 µM	40 µM	> 100 µM					
C[C@H](NP(=O)(OCC(CO)CCn1cnc2c(=O)[nH]c(N)nc21)Oc1ccccc1)C(=O)OCc1ccccc1 (stereo partly drawn)	≥ 100 µM	16 µM		2.6 µM	> 150 µM		8 µM	45 µM	> 50 µM	> 100 µM	> 50 µM	> 250 µM	10 µM	50 to 100 µM	> 20 µM				
COc1nc(N)nc2c1ncn2CCC(CO)COP(=O)(N[C@@H](C)C(=O)OCc1ccccc1)Oc1ccccc1 (stereo partly drawn)	39 µM	29 µM		17.1 µM	23 µM		39 µM	22.2 µM	31.6 µM	≥ 83 µM	7.9 µM	32 µM	1.1 µM	50 to 100 µM	0.9 µM	2.1			
Nc1nc(O)c2ncn(CSC(CO)CO)c2n1	1.6 µM	0.5 µM		6.9 µM	> 150 µM		0.4 µM	> 50 µM	> 50 µM	> 100 µM	40.8 µM	> 500 µM	> 150 µM	50 to 100 µM	> 30 µM				
C[C@H](NP(=O)(OCC(CO)OCn1cnc2c(=O)[nH]c(N)nc21)Oc1cccc2ccccc12)C(=O)OCc1ccccc1 (stereo partly drawn)	3 µM	0.5 µM		9.5 µM	100 µM		0.4 µM	28.2 µM	9.5 µM		6.5 µM		8 µM	> 100 µM	11 µM				
C[C@H](NP(=O)(OCC(COP(=O)(N[C@@H](C)C(=O)OCc1ccccc1)Oc1ccccc1)SCn1cnc2c(=O)[nH]c(N)nc21)Oc1ccccc1)C(=O)OCc1ccccc1 (stereo partly drawn)	> 100 µM	> 100 µM		23 µM	21 µM		> 100 µM	> 50 µM	> 50 µM	> 100 µM	> 50 µM	77 µM	24 µM	50 to 100 µM	> 3 µM				
C[C@H](NP(=O)(OCC(CO)CCn1cnc2c(=O)[nH]c(N)nc21)Oc1cccc2ccccc12)C(=O)OCc1ccccc1 (stereo partly drawn)	> 100 µM	79 µM		9.3 µM	100 µM		73 µM	> 50 µM	> 50 µM	> 100 µM	> 50 µM	138 µM	21 µM	50 to 100 µM			Metabolite_Detected	Metabolite_Detected	
CCOC(=O)[C@H](C)NP1(=O)OCC(OCn2cnc3c(=O)[nH]c(N)nc32)CO1 (stereo partly drawn)					> 150 µM								22 µM		4.6 µM				
COc1nc(N)nc2c1ncn2CCC(CO)CO	> 100 µM	> 100 µM		22.8 µM	> 150 µM		> 100 µM	> 50 µM	> 50 µM	> 100 µM	> 50 µM	246 µM	> 150 µM	50 to 100 µM	> 30 µM				
Nc1nc2c(ncn2CCC(CO)CO)c(=O)[nH]1 [PENCICLOVIR]	4 µM				> 150 µM			10.2 µM	> 50 µM	> 100 µM	> 50 µM		> 150 µM	> 100 µM	11 µM				
Nc1nc(O)c2ncn(COC(CO)CO)c2n1 [GANCICLOVIR]		0.04 µM			> 50 µM					273 µM			> 50 µM	100 to 350 µM	5 µM				> 100 µM
C[C@H](NP(=O)(OCC(COP(=O)(N[C@@H](C)C(=O)OCc1ccccc1)Oc1cccc2ccccc12)SCn1cnc2c(=O)[nH]c(/N=C/N(C)C)nc21)Oc1cccc2ccccc12)C(=O)OCc1ccccc1 (stereo partly drawn)	> 100 µM	> 100 µM		> 20 µM	4 µM		> 100 µM	> 20 µM	> 50 µM	30 µM	> 50 µM	17 µM	9 µM	50 to 100 µM					
CCC(C)(C)COC(=O)[C@H](C)NP(=O)(OCC(CCn1cnc2c(OC)nc(N)nc21)COP(=O)(N[C@@H](C)C(=O)OCC(C)(C)CC)Oc1cccc2ccccc12)Oc1cccc2ccccc12 (stereo partly drawn)	> 100 µM	> 100 µM		6.4 µM	9 µM		> 100 µM	9.5 µM	> 20 µM	5 µM	> 20 µM	7.2 µM	5.6 µM	50 to 100 µM					
Nc1nc(Cl)c2ncn(CCC(CO)CO)c2n1	> 100 µM	> 100 µM		> 50 µM	> 150 µM		> 100 µM	> 50 µM	> 50 µM	> 100 µM	> 50 µM	400 µM	> 150 µM	50 to 100 µM	> 60 µM				
CC(=O)OCC(CO)OCn1cnc2c(Cl)nc(N)nc21 (stereo not drawn)					> 150 µM							≥ 250 µM	> 150 µM		> 10 µM				
C[C@H](NP(=O)(OCC(CCn1cnc2c(Cl)nc(N)nc21)COP(=O)(N[C@@H](C)C(=O)OCc1ccccc1)Oc1ccccc1)Oc1ccccc1)C(=O)OCc1ccccc1 (stereo partly drawn)	> 100 µM	> 100 µM		44 µM	20 µM		> 100 µM	44.1 µM	> 100 µM	4 µM	> 100 µM	14 µM	7 µM	> 100 µM					
CC(C)(NP(=O)(OCC(COP(=O)(NC(C)(C)C(=O)OCc1ccccc1)Oc1cccc2ccccc12)OCn1cnc2c(=O)[nH]c(N)nc21)Oc1cccc2ccccc12)C(=O)OCc1ccccc1 (stereo not drawn)	1.6 µM	0.9 µM		13.6 µM	> 150 µM		0.3 µM	7.2 µM	≥ 44.9 µM	> 100 µM	50 µM	> 20 µM	> 150 µM	50 to 100 µM					
C[C@H](NP(=O)(OCC(CCn1cnc2c(=O)[nH]c(/N=C/N(C)C)nc21)COP(=O)(N[C@@H](C)C(=O)OCc1ccccc1)Oc1cccc2ccccc12)Oc1cccc2ccccc12)C(=O)OCc1ccccc1 (stereo partly drawn)	> 100 µM	> 100 µM		8.8 µM	4 µM		> 100 µM	11.7 µM	> 20 µM	19 µM	> 20 µM	19 µM	3.2 µM	50 to 100 µM					
COc1nc(N)nc2c1ncn2CCC(COP(=O)(N[C@@H](C)C(=O)OCC(C)(C)C)Oc1cccc2ccccc12)COP(=O)(N[C@@H](C)C(=O)OCC(C)(C)C)Oc1cccc2ccccc12 (stereo partly drawn)	> 100 µM	> 100 µM		4.3 µM	5 µM		> 100 µM	7.7 µM	15 µM	2.5 µM	20 µM	4.6 µM	8.2 µM	20 to 100 µM					
